The test system of assay [1] is HUVEC. Put plainly: Effect on TAOK1 gene expression in serum-starved HUVEC after 6 hrs by microarray analysis relative to control. The assay is classed as functional, Homo sapiens.
Assay [2] concerns the target Vascular endothelial growth factor receptor 2 (Homo sapiens) (UniProt P35968). Put plainly: Inhibition of VEGF-165-induced VEGFR2 autophosphorylation at Tyr996 in serum-starved HUVEC at 2 uM preincubated for 2 hrs followed by VEGF-165 induction measured after 5 mins by Western blot analysis. The assay is classed as cell-based.
Assay [3] has as its system HUVEC. Put plainly: Effect on GANAB gene expression in serum-starved HUVEC after 24 hrs by microarray analysis relative to control. In kind it is functional, Homo sapiens. Summed up: (§1)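 Confluent, serum-starved HUVEC (pooled from 3–5 donors, passage ≤4) treated with 2 μM compound or vehicle with 2.5% FBS for 6 h or 24 h. Total RNA hybridized to Illumina Human-HT12 arrays. Data were background-corrected, vst-transformed and rsn-normalized. Hits called by moderated paired t-test versus DMSO-treated cells, p < 0.05 and log2 fold change >|0.5|.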

The subject of assay [4] is HUVEC. Put plainly: Effect on RNA18S5 gene expression in serum-starved HUVEC after 24 hrs by microarray analysis relative to control. In kind it is functional, Homo sapiens.
Assay [5] has as its system HUVEC. Put plainly: Effect on ESM1 gene expression in serum-starved HUVEC after 24 hrs by microarray analysis relative to control. In kind it is functional, Homo sapiens. In a few lines:
(§2)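 Confluent serum-starved HUVEC (primary, pooled from 3–5 donors, passage ≤4) treated with 2 μM compound or DMSO vehicle in 2.5% FBS for 6 h or 24 h. Total RNA hybridized to Illumina Human-HT12 arrays, background-corrected, vst-transformed and rsn-normalized. Differential expression versus DMSO by moderated paired t-test (p < 0.05, |log2 fold change| > 0.5).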

For assay [6], the system named is HUVEC. Put plainly: Effect on ZMAT3 gene expression in serum-starved HUVEC after 6 hrs by microarray analysis relative to control. The assay is classed as functional, Homo sapiens.
In assay [7] the test system is HUVEC. Put plainly: Effect on ASAP1 gene expression in serum-starved HUVEC after 24 hrs by microarray analysis relative to control. In kind it is functional, Homo sapiens. Summed up: (§3)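 Serum-starved confluent HUVEC (primary, pooled from 3–5 donors, passage ≤4) treated with 2 μM test compound or DMSO vehicle (working dilutions ≤0.1% v/v) in presence of 2.5% FBS for 6 h or 24 h; total RNA hybridized to Illumina Human-HT12 arrays; background correction, vst, rsn normalization; moderated paired t-test versus DMSO, thresholds p < 0.05 and log2 fold change >|0.5|.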

Assay [8] in a line: Upregulation of MSMO1 gene expression in serum-starved HUVEC at 2 uM after 24 hrs by qRT-PCR analysis. In kind it is functional, cell-based. The note with it: Homo sapiens.
Assay [9] concerns HUVEC. Put plainly: Effect on HAVCR2 gene expression in serum-starved HUVEC after 6 hrs by microarray analysis relative to control. The assay is classed as functional, Homo sapiens. In a few lines:
as §2

Assay [10] deals with HUVEC. Put plainly: Effect on HAVCR2 gene expression in serum-starved HUVEC after 24 hrs by microarray analysis relative to control. The assay is classed as functional, Homo sapiens. Summed up: as §2
Assay [11] relates to HUVEC. Put plainly: Effect on CXCR4 gene expression in serum-starved HUVEC after 24 hrs by microarray analysis relative to control. In kind it is functional, Homo sapiens. In a few lines:
as §2

In assay [12] the test system is HUVEC. Put plainly: Effect on DKK1 gene expression in serum-starved HUVEC after 6 hrs by microarray analysis relative to control. In kind it is functional, Homo sapiens. Summed up: as §2
For assay [13], the system named is HUVEC. Put plainly: Effect on GINS2 gene expression in serum-starved HUVEC after 24 hrs by microarray analysis relative to control. The assay is classed as functional, Homo sapiens. In a few lines:
as §1

In assay [14] the test system is HUVEC. Put plainly: Effect on FAM212A gene expression in serum-starved HUVEC after 24 hrs by microarray analysis relative to control. In kind it is functional, Homo sapiens. In a few lines: as §3
The subject of assay [15] is HUVEC. Put plainly: Effect on ATP1B1 gene expression in serum-starved HUVEC after 6 hrs by microarray analysis relative to control. In kind it is functional, Homo sapiens. Summed up: (§4)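 Serum-starved confluent HUVEC treated with 2 μM compound or DMSO in 2.5% FBS for 6 h or 24 h; RNA hybridized to Illumina Human-HT12 arrays. Data background-corrected, vst-transformed and rsn-normalized. Differential probes called by moderated paired t-test (limma) at p < 0.05 and log2 fold change >|0.5| vs DMSO.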

Assay [16] concerns HUVEC. Put plainly: Effect on FAM212A gene expression in serum-starved HUVEC after 6 hrs by microarray analysis relative to control. The assay is classed as functional, Homo sapiens. Summed up: as §2
In assay [17] the test system is HUVEC. Put plainly: Effect on PODXL gene expression in serum-starved HUVEC after 24 hrs by microarray analysis relative to control. In kind it is functional, Homo sapiens. Summed up:
(§5)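 Serum-starved confluent HUVEC (pooled from 3–5 donors, passage ≤4) were treated with 2 μM compound or vehicle in 2.5% FBS for 6 h or 24 h, and total RNA was isolated. Hybridization was on Illumina Human-HT12. Data were processed with bgAdjust, vst and rsn normalization. Changes versus DMSO were called by moderated paired t-test at p < 0.05 and |log2 fold change| > 0.5.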

The subject of assay [18] is HUVEC. Put plainly: Effect on SPRY4 gene expression in serum-starved HUVEC after 24 hrs by microarray analysis relative to control. The assay is classed as functional, Homo sapiens.
Assay [19] in a line: Upregulation of INSIG1 gene expression in serum-starved HUVEC at 2 uM after 24 hrs by qRT-PCR analysis. The assay is classed as functional, cell-based. To be noted: Homo sapiens.
Assay [20] has as its system HUVEC. Put plainly: Effect on PLA2G4C gene expression in serum-starved HUVEC after 6 hrs by microarray analysis relative to control. In kind it is functional, Homo sapiens. Summed up: as §5
Assay [21] relates to HUVEC. Put plainly: Effect on MYLIP gene expression in serum-starved HUVEC after 6 hrs by microarray analysis relative to control. The assay is classed as functional, Homo sapiens.
Assay [22] can be described thus: Downregulation of CCNA2 gene expression in serum-starved HUVEC at 2 uM after 24 hrs by qRT-PCR analysis. In kind it is functional, cell-based. To be noted: Homo sapiens. In a few lines: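 Serum-starved confluent HUVEC treated with 2 μM compound or vehicle in 2.5% FBS for 24 h. Total RNA isolated and qRT-PCR run in triplicate (95 °C 5 min; 40 cycles of 95 °C 5 s, 58 °C 20 s, 72 °C 5 s), normalized to RPS18S. Fold change vs control, n = 3.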

The subject of assay [23] is HUVEC. Put plainly: Effect on EMCN gene expression in serum-starved HUVEC after 24 hrs by microarray analysis relative to control. The assay is classed as functional, Homo sapiens. Summed up:
as §2

The test system of assay [24] is HUVEC. Put plainly: Effect on SMC4 gene expression in serum-starved HUVEC after 24 hrs by microarray analysis relative to control. In kind it is functional, Homo sapiens.
For assay [25], the system named is HUVEC. Put plainly: Effect on UHRF1 gene expression in serum-starved HUVEC after 6 hrs by microarray analysis relative to control. In kind it is functional, Homo sapiens.
For assay [26], the system named is HUVEC. Put plainly: Effect on CDK1 gene expression in serum-starved HUVEC after 24 hrs by microarray analysis relative to control. The assay is classed as functional, Homo sapiens. In a few lines:
as §4

Assay [27] relates to HUVEC. Put plainly: Effect on YES1 gene expression in serum-starved HUVEC after 6 hrs by microarray analysis relative to control. In kind it is functional, Homo sapiens.
The subject of assay [28] is HUVEC. Put plainly: Effect on UBE2J1 gene expression in serum-starved HUVEC after 6 hrs by microarray analysis relative to control. In kind it is functional, Homo sapiens.
Assay [29] relates to HUVEC. Put plainly: Effect on CYP26B1 gene expression in serum-starved HUVEC after 6 hrs by microarray analysis relative to control. The assay is classed as functional, Homo sapiens. Summed up: as §1
The test system of assay [30] is HUVEC. Put plainly: Effect on ANGPT2 gene expression in serum-starved HUVEC after 6 hrs by microarray analysis relative to control. In kind it is functional, Homo sapiens. Summed up:
as §4

The test system of assay [31] is HUVEC. Put plainly: Effect on FAM198B gene expression in serum-starved HUVEC after 6 hrs by microarray analysis relative to control. The assay is classed as functional, Homo sapiens. In a few lines: as §2
Assay [32] concerns HUVEC. Put plainly: Effect on SIVA1 gene expression in serum-starved HUVEC after 24 hrs by microarray analysis relative to control. In kind it is functional, Homo sapiens.
In assay [33] the test system is HUVEC. Put plainly: Effect on CDC20 gene expression in serum-starved HUVEC after 6 hrs by microarray analysis relative to control. The assay is classed as functional, Homo sapiens. In a few lines: as §4
Assay [34] has as its system HUVEC. Put plainly: Effect on MBNL2 gene expression in serum-starved HUVEC after 24 hrs by microarray analysis relative to control. The assay is classed as functional, Homo sapiens. Summed up: as §5

The source made the active and inactive calls.

Chain of Vascular endothelial growth factor receptor 2 (Homo sapiens) (P35968 whole entry): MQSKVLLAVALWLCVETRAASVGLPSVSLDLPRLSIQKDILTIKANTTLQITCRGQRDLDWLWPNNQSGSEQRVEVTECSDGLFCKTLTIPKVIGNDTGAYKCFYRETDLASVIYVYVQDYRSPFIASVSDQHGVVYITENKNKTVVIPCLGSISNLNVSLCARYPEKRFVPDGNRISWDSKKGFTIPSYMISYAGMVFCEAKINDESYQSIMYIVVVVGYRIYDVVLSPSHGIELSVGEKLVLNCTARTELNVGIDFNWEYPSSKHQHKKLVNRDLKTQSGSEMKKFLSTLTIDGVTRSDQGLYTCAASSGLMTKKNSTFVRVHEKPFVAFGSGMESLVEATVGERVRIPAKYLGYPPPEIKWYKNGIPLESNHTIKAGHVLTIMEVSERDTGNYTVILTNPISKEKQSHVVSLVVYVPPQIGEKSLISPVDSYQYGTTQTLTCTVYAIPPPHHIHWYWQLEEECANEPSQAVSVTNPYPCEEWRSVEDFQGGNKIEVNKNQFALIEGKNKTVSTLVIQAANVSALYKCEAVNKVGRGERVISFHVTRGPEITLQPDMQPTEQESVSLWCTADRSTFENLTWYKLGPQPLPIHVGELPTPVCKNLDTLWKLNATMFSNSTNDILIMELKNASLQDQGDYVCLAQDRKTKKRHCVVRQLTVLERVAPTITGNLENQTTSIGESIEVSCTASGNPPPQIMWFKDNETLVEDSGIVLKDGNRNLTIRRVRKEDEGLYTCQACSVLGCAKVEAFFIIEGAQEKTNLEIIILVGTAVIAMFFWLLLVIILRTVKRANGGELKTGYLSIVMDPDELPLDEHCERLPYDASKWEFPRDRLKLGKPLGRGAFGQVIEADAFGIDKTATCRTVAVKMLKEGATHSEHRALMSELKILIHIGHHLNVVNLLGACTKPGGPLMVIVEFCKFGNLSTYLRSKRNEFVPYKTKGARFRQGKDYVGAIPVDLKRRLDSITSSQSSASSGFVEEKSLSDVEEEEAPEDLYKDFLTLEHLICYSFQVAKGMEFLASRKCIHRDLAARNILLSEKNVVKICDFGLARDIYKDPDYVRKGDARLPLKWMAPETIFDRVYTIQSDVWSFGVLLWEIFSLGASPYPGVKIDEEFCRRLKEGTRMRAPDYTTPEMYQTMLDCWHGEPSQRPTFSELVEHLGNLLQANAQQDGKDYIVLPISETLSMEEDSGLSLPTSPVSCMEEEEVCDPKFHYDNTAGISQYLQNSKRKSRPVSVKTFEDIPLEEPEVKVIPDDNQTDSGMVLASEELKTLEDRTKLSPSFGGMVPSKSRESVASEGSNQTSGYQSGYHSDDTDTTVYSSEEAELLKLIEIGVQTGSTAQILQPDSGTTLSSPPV

In the case of `COc1ccc(Cn2nc(-c3ccccc3)c3cc(Nc4ccc(N5CCN(C)CC5)cc4)nc(N4CCNCC4)c32)cc1`, the log2FC with HUVEC [1] is reported as -0.1058; with HUVEC [3], -0.5222; with HUVEC [4], 0.5309. For the same molecule, the inhibition result in assay [2] was “Active”.

Consider `COc1ccc(Cn2nc(-c3ccccc3)c3cc(Nc4ccc(N5CCN(C)CC5)cc4)nc(N4CCN(C)CC4)c32)cc1`, for which the “fold change (FC)” value in the assay with HUVEC [5] is 0.8252; in the assay on HUVEC [7], 0.1181; in the assay on HUVEC [9], 0.9139; in the assay with HUVEC [10], -0.7422; in the assay with HUVEC [11], 0.6553; in the assay with HUVEC [12], 0.1994. In addition, the “fold change (FC)” value is given as 0.5468 in the assay with HUVEC [14]; 0.237 with HUVEC [15]; 0.129 in the assay on HUVEC [16]; 0.9471 with HUVEC [18]; 0.3857 in the assay on HUVEC [20]; -0.5593 in the assay with HUVEC [21]. The “fold change (FC)” value in the assay on HUVEC [23] was 0.5299; with HUVEC [25], 0.012; in the assay with HUVEC [30], 0.2528; in the assay with HUVEC [31], 0.7445. The log2FC is 0.5844 with HUVEC [6]; -0.5372 with HUVEC [13]; 0.6696 in the assay with HUVEC [17]; -0.5117 with HUVEC [24]; -0.5092 with HUVEC [26]; 0.3231 in the assay with HUVEC [27]. Besides, the log2FC in the assay on HUVEC [28] is 0.4634; in the assay on HUVEC [29], -0.3941. For the same molecule, the outcome in assay [8], in assay [19] and in [22] was Active.

With `COc1ccc(Cn2nc(-c3ccccc3)c3cc(Cl)nc(N4CCNCC4)c32)cc1`, the log2FC in the assay with HUVEC [32] was -0.5225; with HUVEC [34] it was 0.526. In the assay with HUVEC [33], the “fold change (FC)” value turned out to be 0.127.

Values taken from ChEMBL document CHEMBL3856209, “Novel pyrazolopyridine derivatives as potential angiogenesis inhibitors: Synthesis, biological evaluation and transcriptome-based mechanistic analysis” (Eur J Med Chem, 2016).
